# Test results: ChEMBL document CHEMBL4477209, “Indole-2-carboxamide-based MmpL3 Inhibitors Show Exceptional Antitubercular Activity in an Animal Model of Tuberculosis Infection” (J Med Chem, 2016)
# The source made the active and inactive calls. No cut-off for these calls is given here.
# What was measured:
# [1] = test system: Mycobacterium tuberculosis; test: Antimycobacterial activity against Mycobacterium tuberculosis H37Rv infected in BALB/c mouse model assessed as reduction in CFU counts in lung at 200 mg/kg administered daily via oral gavage for 5 days per week measured after 28 days post dosage relative to control; assay type: functional
# How it was run: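 Bactericidal-dose model in aerosol-infected BALB/c mice given 25, 50, 100 or 200 mg/kg orally in 0.5% carboxymethylcellulose in water for 4 weeks. Lung CFU compared with the count at treatment initiation; survival also recorded.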
# Cytochrome P450 2C9 = Cytochrome P450 2C9 (Homo sapiens, UniProt P11712); test: Inhibition of CYP2C9 (unknown origin); assay type: ADME
# [2] = Stability in human liver microsomes assessed as compound remaining at 3 uM after 1 hr; assay type: ADME, Microsome; settings: read-out: Stability
# How it was run: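 Human liver microsomes incubated with 3 μM starting concentration for 1 h; percent of compound remaining.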
# [3] = Cmax in BALB/c mouse plasma at 100 mg/kg administered via oral gavage after 0.25 to 24 hrs by LC-MS analysis; assay type: ADME, organism-based; set-up: dose 100 mg/kg, route oral
# How it was run: (§1)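 Female BALB/c mice (20 g), single oral gavage dose of 100 mg/kg. Cardiac blood and lungs taken at 0, 0.25, 0.5, 1, 2, 4, 8 and 24 h (n = 3 per time point). Plasma separated by centrifugation; lungs bead-beaten in water and supernatant recovered. Drug quantified by LC-MS/MS against an indole-2-carboxamide internal standard. Parameters derived by noncompartmental analysis.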
# [4] = molecular target: T1, Nuclear receptor subfamily 1 group I member 2 (Homo sapiens, UniProt O75469); test: Transactivation of PXR (unknown origin) assessed as upregulation of CYP3A4 at 0.1 to 1 microg/ml; assay type: ADME
# T1 sequence (O75469 whole entry): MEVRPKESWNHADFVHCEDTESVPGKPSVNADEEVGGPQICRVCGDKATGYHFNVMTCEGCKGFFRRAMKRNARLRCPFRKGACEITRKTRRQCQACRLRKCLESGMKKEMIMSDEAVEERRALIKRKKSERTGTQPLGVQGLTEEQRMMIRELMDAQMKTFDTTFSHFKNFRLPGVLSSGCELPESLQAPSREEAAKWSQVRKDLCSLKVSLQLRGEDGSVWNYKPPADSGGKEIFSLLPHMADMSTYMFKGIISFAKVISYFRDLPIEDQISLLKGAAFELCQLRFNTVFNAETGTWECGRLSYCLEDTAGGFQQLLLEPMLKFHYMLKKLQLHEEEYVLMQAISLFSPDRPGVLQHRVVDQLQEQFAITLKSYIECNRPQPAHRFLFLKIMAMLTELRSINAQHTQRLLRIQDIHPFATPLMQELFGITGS
# How it was run: (§2)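 Nuclear receptor reporter-gene induction assay, with reporters coupled to PXR, CAR or AhR. Compound was tested at 0.1–1, 3 and 8 μg/mL. Positive controls were rifampin for PXR, CITCO for CAR and 3-methylcholanthrene for AhR.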
# [5] = Tmax in BALB/c mouse lung at 100 mg/kg administered via oral gavage after 0.25 to 24 hrs by LC-MS analysis; assay type: ADME, organism-based
# How it was run: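 Female BALB/c mice (20 g) got a single 100 mg/kg oral gavage dose. Three animals were sacrificed per time point at 0, 0.25, 0.5, 1, 2, 4, 8 and 24 h. Cardiac blood was spun at 12 000g, 4 °C for plasma. Lungs were bead-beaten in water and the supernatant taken. Both matrices were quantified by LC-MS/MS with an indole-2-carboxamide internal standard. Parameters came from noncompartmental analysis.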
# [6] = Mean residence time (last) in BALB/c mouse plasma at 100 mg/kg administered via oral gavage by LC-MS analysis; assay type: ADME, organism-based; how it was run: as §1
# [7] = test system: Mycobacterium tuberculosis; test: Antimycobacterial activity against Mycobacterium tuberculosis H37Rv assessed as growth inhibition at 0.0313 times MIC after 7 to 14 days in presence of 0.5 times MIC of rifampin by alamar blue assay based by Bliss synergy model analysis; assay type: functional
# How it was run: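 Checkerboard of 2-fold dilutions, 4.0 to 0.0313 × MIC of each drug combined with rifampin. M. tuberculosis H37Rv at 1 × 10^4 CFU per well in 200 μL. Single-drug, blank and full-growth controls included. alamarBlue read-out, percent inhibition calculated. Bliss independence applied to wells below 1 × MIC; Δfaxy > 0 taken as synergy, < 0 as antagonism.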
# [8] = Cmax in BALB/c mouse lung at 100 mg/kg administered via oral gavage after 0.25 to 24 hrs by LC-MS analysis; assay type: ADME, organism-based; set-up: dose 100 mg/kg, route oral; how it was run: as §1
# [9] = molecular target: T2, Nuclear receptor subfamily 1 group I member 3 (Homo sapiens, UniProt Q14994); test: Transactivation of CAR (unknown origin) assessed as upregulation of CYP2B6 at 0.1 to 1 microg/ml; assay type: ADME; how it was run: as §2
# T2 sequence (Q14994 whole entry): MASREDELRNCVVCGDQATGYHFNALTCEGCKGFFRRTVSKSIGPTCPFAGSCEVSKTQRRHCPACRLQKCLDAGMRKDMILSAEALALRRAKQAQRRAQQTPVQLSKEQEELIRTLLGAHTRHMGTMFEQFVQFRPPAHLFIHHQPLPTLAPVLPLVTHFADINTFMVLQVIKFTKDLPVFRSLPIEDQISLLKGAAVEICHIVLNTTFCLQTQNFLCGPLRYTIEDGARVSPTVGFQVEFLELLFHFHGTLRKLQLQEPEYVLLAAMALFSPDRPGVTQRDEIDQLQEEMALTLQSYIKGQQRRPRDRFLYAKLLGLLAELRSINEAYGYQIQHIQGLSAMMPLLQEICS
# [10] = Stability in mouse hepatocytes assessed as compound remaining at 1 uM after 2 hrs; assay type: ADME, cell-based, Hepatocyte; settings: read-out: Stability
# How it was run: (§3)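 Hepatocytes from human, mouse, rat or dog incubated with 1 μM starting concentration for 2 h; percent of parent compound remaining.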
# [11] = Selectivity index, ratio of IC50 for african green monkey Vero cells to MIC for clinical isolates of Mycobacterium tuberculosis; assay type: toxicity; settings: read-out: Selectivity Index
# [12] = Stability in rat hepatocytes assessed as compound remaining at 1 uM after 2 hrs; assay type: ADME, cell-based, Hepatocyte; settings: read-out: Stability; how it was run: as §3
# [13] = molecular target: Voltage-gated inwardly rectifying potassium channel KCNH2 (Homo sapiens, UniProt Q12809); test: Inhibition of human ERG
# [14] = test system: Mycobacterium tuberculosis; test: Antimycobacterial activity against Mycobacterium tuberculosis H37Rv grown on serum isolated from 100 mg/kg, po treated BALB/c mouse for 30 to 120 mins assessed as reduction in bacterial growth followed by bacterial addition incubated for 7 days by alamar blue reagent based serum inhibition titration assay; assay type: functional, organism-based
# How it was run: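 Six-week-old female BALB/c mice (20 g) given one oral dose as suspension in 0.5% CMC in water; isoniazid 10 mg/kg as positive control, vehicle as negative. Serum collected at 30, 60 and 120 min, pooled from three mice per time point, 2-fold serially diluted. 10^4 CFU H37Rv added per well, 7 days at 37 °C. alamarBlue added for 16−18 h, fluorescence read at Ex544/Em590 and plotted against serum titration.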
# Cytochrome P450 2C9, sequence (P11712 whole entry): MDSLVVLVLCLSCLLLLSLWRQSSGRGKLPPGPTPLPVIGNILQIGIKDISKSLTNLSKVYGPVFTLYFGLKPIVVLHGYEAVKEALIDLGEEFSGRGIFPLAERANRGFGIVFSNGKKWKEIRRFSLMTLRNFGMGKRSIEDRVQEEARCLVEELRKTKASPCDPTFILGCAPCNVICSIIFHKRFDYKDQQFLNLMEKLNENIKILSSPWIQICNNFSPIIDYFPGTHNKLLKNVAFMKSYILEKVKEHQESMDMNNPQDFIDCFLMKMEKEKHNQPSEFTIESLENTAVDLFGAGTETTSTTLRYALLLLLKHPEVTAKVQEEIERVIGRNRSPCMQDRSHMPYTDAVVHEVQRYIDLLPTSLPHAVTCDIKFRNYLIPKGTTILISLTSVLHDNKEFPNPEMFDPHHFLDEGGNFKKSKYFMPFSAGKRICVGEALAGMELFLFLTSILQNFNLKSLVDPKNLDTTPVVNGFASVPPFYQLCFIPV
# Voltage-gated inwardly rectifying potassium channel KCNH2, sequence (Q12809 whole entry): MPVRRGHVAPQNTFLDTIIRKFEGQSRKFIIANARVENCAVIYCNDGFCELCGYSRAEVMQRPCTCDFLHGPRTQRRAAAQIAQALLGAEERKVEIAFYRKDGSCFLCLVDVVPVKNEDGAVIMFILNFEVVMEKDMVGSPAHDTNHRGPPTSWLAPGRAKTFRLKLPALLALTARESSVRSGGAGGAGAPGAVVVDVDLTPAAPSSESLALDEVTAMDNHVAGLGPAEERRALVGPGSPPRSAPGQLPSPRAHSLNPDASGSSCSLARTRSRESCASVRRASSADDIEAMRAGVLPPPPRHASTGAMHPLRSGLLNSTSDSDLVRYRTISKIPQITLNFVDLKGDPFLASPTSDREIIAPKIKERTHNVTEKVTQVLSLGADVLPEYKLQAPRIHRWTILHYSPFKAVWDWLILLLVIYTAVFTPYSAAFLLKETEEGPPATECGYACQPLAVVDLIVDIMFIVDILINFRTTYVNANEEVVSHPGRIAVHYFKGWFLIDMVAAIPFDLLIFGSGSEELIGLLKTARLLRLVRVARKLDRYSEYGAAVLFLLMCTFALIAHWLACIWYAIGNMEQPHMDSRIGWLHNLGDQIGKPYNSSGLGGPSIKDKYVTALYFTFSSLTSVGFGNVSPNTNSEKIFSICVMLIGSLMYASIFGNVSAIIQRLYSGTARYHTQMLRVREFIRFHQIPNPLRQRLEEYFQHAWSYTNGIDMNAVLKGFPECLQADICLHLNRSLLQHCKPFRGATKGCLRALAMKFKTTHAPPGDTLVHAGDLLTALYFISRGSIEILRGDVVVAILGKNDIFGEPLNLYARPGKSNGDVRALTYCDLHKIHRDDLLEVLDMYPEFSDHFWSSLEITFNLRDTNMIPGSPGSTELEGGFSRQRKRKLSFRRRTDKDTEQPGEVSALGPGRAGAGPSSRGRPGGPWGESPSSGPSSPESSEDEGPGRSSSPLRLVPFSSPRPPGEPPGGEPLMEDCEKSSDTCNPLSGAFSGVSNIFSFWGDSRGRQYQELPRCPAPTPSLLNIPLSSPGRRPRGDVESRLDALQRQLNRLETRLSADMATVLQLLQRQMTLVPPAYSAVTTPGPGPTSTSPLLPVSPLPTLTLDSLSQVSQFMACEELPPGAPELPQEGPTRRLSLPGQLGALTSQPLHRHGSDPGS
structure (smiles),measurement,setting,value
C[C@@H]1[C@H]2C[C@@H](C[C@H]1NC(=O)c1cc3c(F)cc(F)cc3[nH]1)C2(C)C,Activity,[1],0.6 log10CFU
same,inhibition (INH),Cytochrome P450 2C9,-5.2%
same,"remaining at 1 h, 3 µM",[2],69.5%
same,Cmax,[3],1710 ng/mL
same,Activity,[4],Not Active
same,Tmax,[5],4 h
same,MRT last,[6],7.28 h
same,growth inhibition (GI),[7],90.5%
same,Cmax,[8],3500 ng/g
same,Activity,[9],Not Active
same,"remaining at 2 h, 1 µM",[10],15%
same,selectivity ratio,[11],≥ 16000
same,"remaining at 2 h, 1 µM",[12],0.7%
same,IC50,[13],> 30 µM
same,Activity,[14],Active
